# Key:
# SK-MEL-2 = experiment: Antiproliferative activity against human SK-MEL-2 cells incubated for 48 hrs by sulforhodamine B assay; format: functional; details: SK-MEL-2, 48 h
# Outline: (§1)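 Run externally by the US National Cancer Institute as part of its 60 human cancer cell line cytotoxicity screen (NCI-60).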
# [1] = Half life in rat liver microsomes; format: ADME
# ACHN = experiment: Antiproliferative activity against human ACHN cells incubated for 48 hrs by sulforhodamine B assay; format: functional; outline: as §1
# [2] = Cytotoxicity against human Bel7404 cells after 72 hrs by MTT assay; format: functional, cell-based; details: BEL-7404, 72 h
# Outline: (§2)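 Log-phase cells at 40,000–50,000 cells/mL in DMEM with 10% FBS and antibiotics were seeded and cultured overnight at 37 °C, 5% CO₂. Compounds were diluted in DMSO/PBS from 10^-4 to 10^-9 M and applied for 72 h. MTT (5 mg/mL stock) was then added for 4 h and absorbance read at 570 nm. IC50 came from nonlinear regression on triplicate wells, averaged.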
# [3] = Antitumor activity against human Bel7404 cells xenografted in BALB/c nude mouse assessed as reduction in tumor volume at 30 mg/kg, po qd for 14 consecutive days relative to control; format: functional, BEL-7404; design: scale not given: the % may be the effect or the level left
# Outline: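 Male BALB/c nude mice carried implanted BEL-7404 tumours and were randomized once tumours reached 100–300 mm³ (about 12 days); there were 6 per treated group and 8 controls. Drug in 5% polysorbate 80/water was given orally once daily for 14 days from day 13. Tumour volume (1/2·a·b·b) and body weight were tracked, with sacrifice on day 29. The read-out was relative tumour volume versus vehicle, reported as mean SE.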
# [4] = target: Phosphatidylinositol 4,5-bisphosphate 3-kinase catalytic subunit beta isoform (Homo sapiens, UniProt P42338); experiment: Inhibition of PI3K-beta (unknown origin) at 10 nM after 40 mins by ADP-Glo luminescent kinase assay
# Phosphatidylinositol 4,5-bisphosphate 3-kinase catalytic subunit beta isoform, sequence (P42338 whole entry, looked up, canonical isoform): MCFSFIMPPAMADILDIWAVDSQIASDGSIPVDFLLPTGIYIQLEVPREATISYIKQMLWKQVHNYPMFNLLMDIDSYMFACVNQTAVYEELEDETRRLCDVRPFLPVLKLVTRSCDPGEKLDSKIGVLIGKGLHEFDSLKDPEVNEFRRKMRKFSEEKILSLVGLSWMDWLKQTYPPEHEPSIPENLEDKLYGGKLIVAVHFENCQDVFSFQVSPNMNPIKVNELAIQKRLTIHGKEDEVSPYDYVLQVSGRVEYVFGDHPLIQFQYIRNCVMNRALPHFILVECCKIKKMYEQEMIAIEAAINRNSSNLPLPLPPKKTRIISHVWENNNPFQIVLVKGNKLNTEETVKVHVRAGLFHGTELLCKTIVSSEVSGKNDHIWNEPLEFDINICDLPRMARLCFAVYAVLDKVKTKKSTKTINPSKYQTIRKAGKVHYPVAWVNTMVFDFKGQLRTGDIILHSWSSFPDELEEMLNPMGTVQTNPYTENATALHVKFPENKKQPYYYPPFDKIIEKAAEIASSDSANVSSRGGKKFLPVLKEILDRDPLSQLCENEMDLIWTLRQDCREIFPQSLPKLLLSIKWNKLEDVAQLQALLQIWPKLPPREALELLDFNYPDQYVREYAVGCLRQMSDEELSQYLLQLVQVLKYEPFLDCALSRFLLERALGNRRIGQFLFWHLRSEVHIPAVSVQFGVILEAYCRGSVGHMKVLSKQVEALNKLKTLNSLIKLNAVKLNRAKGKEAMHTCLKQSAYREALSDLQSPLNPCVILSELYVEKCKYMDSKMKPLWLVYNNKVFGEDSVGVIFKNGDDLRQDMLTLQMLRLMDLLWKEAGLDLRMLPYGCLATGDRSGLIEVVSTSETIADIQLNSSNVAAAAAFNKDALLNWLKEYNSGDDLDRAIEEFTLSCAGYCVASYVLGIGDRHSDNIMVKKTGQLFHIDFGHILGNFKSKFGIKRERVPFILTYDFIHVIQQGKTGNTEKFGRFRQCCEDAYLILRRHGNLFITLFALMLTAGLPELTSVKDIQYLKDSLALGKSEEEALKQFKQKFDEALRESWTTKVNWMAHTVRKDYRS
# Outline: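 Final enzyme was PI3Kβ 4.8 nM and PI3Kγ 7.6 nM. ADP-Glo reagent stopped the reaction (40 min), then detection reagent was added (60 min) and luminescence read. Percent inhibition was derived from RLU.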
# NCI-H460 = experiment: Antiproliferative activity against human NCI-H460 cells incubated for 48 hrs by sulforhodamine B assay; format: functional; details: NCI-H460, 48 h; outline: as §1
# [5] = Antiproliferative activity against human HL-60(TB) cells incubated for 48 hrs by sulforhodamine B assay; format: functional; details: HL-60, 48 h
# [6] = Antiproliferative activity against human SF539 cells incubated for 48 hrs by sulforhodamine B assay; format: functional; details: SF-539, 48 h; outline: as §1
# [7] = Antiproliferative activity against human BT549 cells incubated for 48 hrs by sulforhodamine B assay; format: functional; details: BT-549, 48 h; outline: as §1
# [8] = Antiproliferative activity against human HCT15 cells incubated for 48 hrs by sulforhodamine B assay; format: functional; details: HCT-15, 48 h; outline: as §1
# [9] = target: T1, Phosphatidylinositol 4,5-bisphosphate 3-kinase catalytic subunit delta isoform (Homo sapiens) (UniProt O00329); experiment: Inhibition of PI3K-delta (unknown origin) using PIP2 as substrate at 10 nM incubated for 1 hr by Kinase-Glo luminescent kinase assay
# T1 sequence (whole entry): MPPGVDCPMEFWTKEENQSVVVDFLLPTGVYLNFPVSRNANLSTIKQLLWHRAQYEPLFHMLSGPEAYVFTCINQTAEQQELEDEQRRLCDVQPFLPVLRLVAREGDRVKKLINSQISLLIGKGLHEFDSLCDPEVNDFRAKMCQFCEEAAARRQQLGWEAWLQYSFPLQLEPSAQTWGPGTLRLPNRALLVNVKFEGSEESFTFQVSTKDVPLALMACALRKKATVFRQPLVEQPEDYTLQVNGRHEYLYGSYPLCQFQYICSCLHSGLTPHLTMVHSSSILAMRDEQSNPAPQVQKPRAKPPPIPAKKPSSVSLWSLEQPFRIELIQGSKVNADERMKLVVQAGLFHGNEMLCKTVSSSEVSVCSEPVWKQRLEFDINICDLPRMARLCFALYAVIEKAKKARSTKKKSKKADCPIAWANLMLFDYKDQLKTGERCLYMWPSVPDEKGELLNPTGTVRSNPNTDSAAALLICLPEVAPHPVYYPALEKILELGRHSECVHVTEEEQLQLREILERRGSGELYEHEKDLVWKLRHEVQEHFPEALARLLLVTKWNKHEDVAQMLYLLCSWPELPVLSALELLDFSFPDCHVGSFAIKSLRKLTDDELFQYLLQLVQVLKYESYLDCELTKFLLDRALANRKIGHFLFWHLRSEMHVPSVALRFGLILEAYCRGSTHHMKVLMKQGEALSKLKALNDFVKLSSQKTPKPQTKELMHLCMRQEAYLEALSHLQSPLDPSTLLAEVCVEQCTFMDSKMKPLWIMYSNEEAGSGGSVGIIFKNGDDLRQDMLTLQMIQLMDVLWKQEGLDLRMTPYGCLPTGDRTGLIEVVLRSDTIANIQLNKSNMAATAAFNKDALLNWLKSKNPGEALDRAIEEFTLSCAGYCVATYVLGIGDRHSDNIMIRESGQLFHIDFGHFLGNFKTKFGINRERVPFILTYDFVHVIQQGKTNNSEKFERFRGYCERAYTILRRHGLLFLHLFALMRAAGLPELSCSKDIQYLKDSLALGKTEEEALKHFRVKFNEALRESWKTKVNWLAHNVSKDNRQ
# Outline: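 Final PIP2 was 50 µM and ATP 25 µM; PI3Kδ was 1.65 nM. Reactions ran 1 h at room temperature, then Kinase-Glo was added for 15 min before reading luminescence. Percent inhibition was derived from RLU. Dose-response used ten 3-fold dilutions (top 100 or 500 nM) in duplicate.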
# MDA-MB-435 = experiment: Antiproliferative activity against human MDA-MB-435 cells incubated for 48 hrs by sulforhodamine B assay; format: functional; details: MDA-MB-435, 48 h; outline: as §1
# [10] = Antiproliferative activity against human OVCAR3 cells incubated for 48 hrs by sulforhodamine B assay; format: functional; details: OVCAR-3, 48 h; outline: as §1
# MDA-MB-231 = experiment: Cytotoxicity against human MDA-MB-231 cells after 72 hrs by MTT assay; format: functional, cell-based; details: MDA-MB-231, 72 h; outline: as §2
# CCRF-CEM = experiment: Antiproliferative activity against human CCRF-CEM cells incubated for 48 hrs by sulforhodamine B assay; format: functional; outline: as §1
# [11] = Antiproliferative activity against human HCC2998 cells incubated for 48 hrs by sulforhodamine B assay; format: functional; details: HCC 2998, 48 h; outline: as §1
# [12] = read-out: pLC50 (the source's name) (converted)
smiles,measurement,setting,value
COc1ncc(-c2ccc3nccc(C#CCN4CCN(S(C)(=O)=O)CC4)c3c2)cc1NS(=O)(=O)c1ccc(F)cc1F,GI50,SK-MEL-2,110 nM
same,CC50,SK-MEL-2; [12],26300 nM
same,TGI,SK-MEL-2; read-out: pTGI (converted),871 nM
same,half-life,[1],29 min
same,GI50,ACHN,45.7 nM
same,CC50,ACHN; [12],34700 nM
same,TGI,ACHN; read-out: pTGI (converted),6920 nM
same,IC50,[2],20 nM
same,Activity,[3],52%
same,inhibition,[4],69%
same,GI50,NCI-H460,51.3 nM
same,CC50,NCI-H460; [12],30900 nM
same,TGI,NCI-H460; read-out: pTGI (converted),2140 nM
same,GI50,[5],19.5 nM
same,CC50,[5]; [12],> 100000 nM
same,TGI,[5]; read-out: pTGI (converted),1450 nM
same,GI50,[6],55 nM
same,CC50,[6]; [12],2690 nM
same,TGI,[6]; read-out: pTGI (converted),363 nM
same,GI50,[7],41.7 nM
same,CC50,[7]; [12],4570 nM
same,TGI,[7]; read-out: pTGI (converted),813 nM
same,GI50,[8],55 nM
same,CC50,[8]; [12],6610 nM
same,TGI,[8]; read-out: pTGI (converted),1350 nM
same,inhibition,[9],25.8%
same,GI50,MDA-MB-435,75.9 nM
same,CC50,MDA-MB-435; [12],6610 nM
same,TGI,MDA-MB-435; read-out: pTGI (converted),1070 nM
same,GI50,[10],51.3 nM
same,CC50,[10]; [12],6610 nM
same,TGI,[10]; read-out: pTGI (converted),1100 nM
same,IC50,MDA-MB-231,1440 nM
same,GI50,CCRF-CEM,148 nM
same,CC50,CCRF-CEM; [12],> 100000 nM
same,TGI,CCRF-CEM; read-out: pTGI (converted),2570 nM
same,GI50,[11],61.7 nM
same,CC50,[11]; [12],3980 nM
same,TGI,[11]; read-out: pTGI (converted),1120 nM

# Source: ChEMBL document CHEMBL3763019, “Discovery of benzenesulfonamide derivatives as potent PI3K/mTOR dual inhibitors with in vivo efficacies against hepatocellular carcinoma” (Bioorg Med Chem, 2016)
